Published values gathered from unrelated publications.
Compare with care: the assays were run in different laboratories.
Target: Death-associated protein kinase 3 (DAPK3, Homo sapiens, UniProt O43293)

Structure (SMILES) | assay | conditions | remaining binding [%]
COc1cnc(Nc2cccc(S(N)(=O)=O)c2)nc1N1CCN(c2ccccc2)CC1 | binding, competition with immobilised ligand | 1 µM | 76
Cc1c(NC(=O)c2cc(C(N)=O)nc3cc(F)ccc23)c(C(F)(F)F)nn1Cc1ccc(C#N)cc1 | cell-free assay, competition with immobilised ligand | 1 µM | 89
CN(c1nccc(-c2cnn3ncccc23)n1)C1CC1 | binding | 1 µM | 70
Nc1ncc2c(n1)-c1c([nH]c3ccc(C#CC4CC4)cc13)CCCC2 | binding, competition with immobilised ligand | 1 µM | 100
C=CC(=O)N1CCC(C(=O)NCC(=O)N2CCN(c3nc(-c4cnc(N)nc4C(F)F)nc(N4CCOCC4)n3)CC2)CC1 | binding, competition with immobilised ligand | 1 µM | 89
CN(C)c1nccc(-c2cnn3ncccc23)n1 | binding | 1 µM | 91
CCN1CCN(Cc2ccc(C(=O)Nc3ccc(C)c(Oc4ccc5c(c4)CC(=O)N5)c3)cc2C(F)(F)F)CC1 | binding, competition with immobilised ligand | 1 µM | 100
N[C@@H]1CCN(c2nccc(-c3cnn4ncccc34)n2)C1 | binding | 1 µM | 99
COc1cnc(Nc2cccc(S(N)(=O)=O)c2)nc1N1CCN(c2ccccc2)C(=O)C1 | binding, competition with immobilised ligand | 1 µM | 92
O=C(c1ccc(Nc2ncc(Cl)c(-c3ccc(Cl)s3)n2)cc1)N1CCC(N2CCCC2)CC1 | binding, competition with immobilised ligand | 1 µM | 14
CNC(=O)Nc1ccc2c(c1)[C@@]1(CC2)OC(=O)N(CC(=O)N(Cc2ccc(F)cc2)[C@@H](C)C(F)(F)F)C1=O | cell-free assay, competition with immobilised ligand | 1 µM | 100
CN(C)c1nccc(-c2cnc3ncccn23)n1 | binding | 1 µM | 91
CS(=O)(=O)N1CCCC(NC(=O)[C@H](CCC2CCCCC2)NC(=O)c2ccc(CNC(=O)c3cnc4ccccn34)cc2)C1 (stereo partly shown) | cell-free assay, competition with immobilised ligand | 0.1 µM | 90
O=C(Nc1c[nH]nc1C(=O)NC1CCNCC1)c1cc(F)cc(F)c1 | binding, competition with immobilised ligand | 1 µM | 100
Cn1cc(Cl)c2c(Oc3c(F)cc(Nc4cc(Cl)nc(N)n4)cc3F)ccnc21 | cell-free assay, competition with immobilised ligand | 0.1 µM | 100
O=C(NCCCN1CCOCC1)c1ccc(Nc2nccc(-c3cc4ccccc4s3)n2)cc1 | binding, competition with immobilised ligand | 1 µM | 9.7
O=C1NC(c2ccccn2)Sc2ccccc21 (stereo not shown) | cell-free assay, competition with immobilised ligand | 1 µM | 0
O=C(c1ccc(Nc2ncc(Cl)c(-c3cc4ccccc4s3)n2)cc1)N1CCC(N2CCCC2)CC1 | binding, competition with immobilised ligand | 1 µM | 11
CCCCN(CCCC)C(=O)CN1C[C@@H](c2cc(OC)c3c(c2)OCO3)[C@H](C(=O)O)[C@H]1CC(C)(C)CCC | cell-free assay, competition with immobilised ligand | 1 µM | 100
C[C@@H]1CCN(c2nccc(-c3cnn4ncccc34)n2)C1 | binding | 1 µM | 69
COc1ccc2cc(OCC3(C(=O)O)CN(C(=O)c4ccc(F)cc4)C3)ccc2c1 | cell-free assay, competition with immobilised ligand | 1 µM | 100
CN(C)c1ncc(F)c(-c2cnn3ncccc23)n1 | binding | 1 µM | 63
